Measurements of several laboratories.
Each line is one published result; the experiments were not run side by side.
XDH: Xanthine dehydrogenase/oxidase (XDH, Bos taurus, UniProt P80457)
STAT5B SH2: Signal transducer and activator of transcription 5B, SH2 (STAT5B, Homo sapiens, UniProt P51692)
SPHK2: Sphingosine kinase 2 (SPHK2, Homo sapiens, UniProt Q9NRA0)
SIRT1: NAD-dependent protein deacetylase sirtuin-1 (SIRT1, Homo sapiens, UniProt Q96EB6)
SLC7A5: Large neutral amino acids transporter small subunit 1 (SLC7A5, Homo sapiens, UniProt Q01650)
Adra1b: Alpha-1B adrenergic receptor (Adra1b, Rattus norvegicus, UniProt P15823)

SMILES | target | test | conditions | inhibition [%]
O=C(CO)c1ccc(O)c(O)c1 | XDH | enzyme activity, inhibitor, absorbance | 200 µg/mL | 43.3
O=C(O)Cc1ccccc1OP(=O)(O)O | STAT5B SH2 | ligand displacement, FP | 100 µM | 39
N=C(N)N1CCC[C@H]1c1nc(-c2ccc(CCc3ccc(C(F)(F)F)cc3)c(C(F)(F)F)c2)no1 | SPHK2 | enzyme activity, inhibitor, radiometric | 0.3 µM | 59
CC(C)(C)C(=O)OCOP(=O)(Cc1ccccc1CP(=O)(OCOC(=O)C(C)(C)C)OCOC(=O)C(C)(C)C)OCOC(=O)C(C)(C)C | STAT5B SH2 | ligand displacement, FP | 100 µM | -1
O=C(NC1CCC1)[C@H](Cc1c[nH]c2ccccc12)NC(=O)[C@H](CCCCNC(=S)NCCn1nn[nH]c1=O)NS(=O)(=O)c1cccc(F)c1 | SIRT1 | enzyme activity, inhibitor | 10 µM | 17
CCCCCC1CC(=O)c2cc([N+](=O)[O-])ccc2O1 (centres unmarked) | SIRT1 | enzyme activity, inhibitor, fluorescence | 200 µM | 4.7
NC(CNC(=O)c1ccccc1)C(=O)O (centres unmarked) | SLC7A5 | transporter uptake, inhibitor, radiometric | 200 µM | 4.6
CCCCCCCCCCCCNC(=S)NCCCC[C@H](NC(=O)OCc1ccccc1)C(=O)N[C@@H](Cc1c[nH]c2ccccc12)C(=O)N[C@@H](CCNC(=N)N)C(N)=O | SIRT1 | enzyme activity, inhibitor | 1 µM | 30
NC(CCCNC(=O)c1ccccc1)C(=O)O (centres unmarked) | SLC7A5 | transporter uptake, inhibitor, radiometric | 200 µM | 54
OCCc1ccc(O)cc1 | XDH | enzyme activity, inhibitor, absorbance | 100 µg/mL | 7.9
CCCCCCCCCCCCNC(=S)NCCCC[C@H](NC(=O)OCc1ccccc1)C(=O)N[C@@H](Cc1c[nH]c2ccccc12)C(=O)N[C@@H](CCCCNC(=N)N)C(N)=O | SIRT1 | enzyme activity, inhibitor | 1 µM | 76
N=C(N)N1CCC[C@H]1c1nc(-c2ccc(CCC3CCCCC3)c(C(F)(F)F)c2)no1 | SPHK2 | enzyme activity, inhibitor, radiometric | 0.3 µM | 71
CCCCCC1CC(=O)c2cc(C)cc(C)c2O1 (centres unmarked) | SIRT1 | enzyme activity, inhibitor, fluorescence | 200 µM | 3.2
[H]/N=C(\N)N1CCC[C@H]1c1nc(-c2ccc(OCC=CCCCC)c(C(F)(F)F)c2)no1 | SPHK2 | enzyme activity, inhibitor, radiometric | 0.3 µM | 48
CCCCCC1CC(=O)c2cc(Cl)ccc2O1 (centres unmarked) | SIRT1 | enzyme activity, inhibitor, fluorescence | 200 µM | 2.7
O=C1C=C(c2ccc(O)c(O)c2)CO1 | XDH | enzyme activity, inhibitor, absorbance | 100 µg/mL | 17.2
CCOCCOCCOCCNC(=S)NCCCC[C@H](NS(C)(=O)=O)C(=O)N[C@H](C)C(=O)N[C@@H](CCCNC(=N)N)C(N)=O | SIRT1 | enzyme activity, inhibitor | 100 µM | 16
N[C@@H](Cc1ccc(OC(=O)c2ccccc2)cc1)C(=O)O | SLC7A5 | transporter uptake, inhibitor, radiometric | 200 µM | 49
CCCCCC1CC(O)c2cc(Cl)cc(Br)c2O1 (centres unmarked) | SIRT1 | enzyme activity, inhibitor, fluorescence | 200 µM | -5.5
N=C(N)N1CCC[C@H]1c1nc(-c2ccc(CCC3CCCC3)c(C(F)(F)F)c2)no1 | SPHK2 | enzyme activity, inhibitor, radiometric | 0.3 µM | 25
O=C(O)c1ccc(O)c(O)c1 | XDH | enzyme activity, inhibitor, absorbance | 200 µg/mL | 20.8
CCCCCCCCCCCCNC(=S)NCCCC[C@H](NC(=O)OCc1ccccc1)C(=O)N[C@@H](Cc1c[nH]c2ccccc12)C(=O)N[C@@H](CC(N)=O)C(N)=O | SIRT1 | enzyme activity, inhibitor | 10 µM | 29
CCCCNC(=S)NCCCC[C@H](NS(=O)(=O)c1cccc(F)c1)C(=O)N[C@@H](Cc1c[nH]c2ccccc12)C(=O)NC1CCC1 | SIRT1 | enzyme activity, inhibitor | 1 µM | > 95
CC(C)CCn1c(SCC(=O)Nc2ccccc2C(F)(F)F)nc2nccnc2c1=O | SPHK2 | enzyme activity, inhibitor | 10 µM | < 20

SMILES | target | test | conditions | inhibition [%]
CCCCCC1CC(=O)c2cccc(Br)c2O1 (centres unmarked) | SIRT1 | enzyme activity, inhibitor, fluorescence | 200 µM | 7.1
N=C(N)N1CCC[C@H]1c1nc(-c2ccc(CCC3CC3)c(C(F)(F)F)c2)no1 | SPHK2 | enzyme activity, inhibitor, radiometric | 0.3 µM | 32
CCOCCOCCNC(=S)NCCCC[C@H](NS(C)(=O)=O)C(=O)N[C@H](C)C(=O)N[C@@H](CCCNC(=N)N)C(N)=O | SIRT1 | enzyme activity, inhibitor | 100 µM | 12
CCCc1ccc(CCc2ccc(-c3noc([C@@H]4CCCN4C(=N)N)n3)cc2C(F)(F)F)cc1 | SPHK2 | enzyme activity, inhibitor, radiometric | 0.3 µM | 65
O=Cc1c[nH]c2ccccc12 | XDH | enzyme activity, inhibitor, absorbance | 100 µg/mL | 8.1
CC(C)C1CC(=O)c2cc(Cl)cc(Br)c2O1 (centres unmarked) | SIRT1 | enzyme activity, inhibitor, fluorescence | 200 µM | 2.8
NC(COC(=O)c1ccccc1)C(=O)O (centres unmarked) | SLC7A5 | transporter uptake, inhibitor, radiometric | 200 µM | 16
CNC(=O)c1cc(Oc2ccc(NC(=O)Nc3ccc(Cl)c(C(F)(F)F)c3)cc2)ccn1 | Platelet-derived growth factor receptor alpha (PDGFRA, Homo sapiens, UniProt P16234) | enzyme activity, inhibitor | 10 µM | 95
C[C@@H](NC(=O)[C@H](CCCCNC(=O)C(F)(F)F)NS(C)(=O)=O)C(=O)N[C@@H](CCCNC(=N)N)C(N)=O | SIRT1 | enzyme activity, inhibitor | 100 µM | 14
O=C(O)c1ccc(O)cc1 | XDH | enzyme activity, inhibitor, absorbance | 200 µg/mL | 17.9
CC(C)(C)c1ccc(CCc2ccc(-c3noc([C@@H]4CCCN4C(=N)N)n3)cc2C(F)(F)F)cc1 | SPHK2 | enzyme activity, inhibitor, radiometric | 0.3 µM | 71
Oc1ncnc2[nH]ncc12 | XDH | enzyme activity, inhibitor, absorbance | 25 µg/mL | 97
CS(=O)(=O)Nc1cccc(-c2csc(NC(=O)CSc3nc4nccnc4c(=O)n3CCc3ccccc3)n2)c1 | SPHK2 | enzyme activity, inhibitor | 10 µM | -12
NC(CCNC(=O)c1ccccc1)C(=O)O (centres unmarked) | SLC7A5 | transporter uptake, inhibitor, radiometric | 200 µM | 8.6
Cn1c(CNC(=S)NCCCC[C@H](NS(=O)(=O)c2cccc(F)c2)C(=O)N[C@@H](Cc2c[nH]c3ccccc23)C(=O)NC2CCC2)n[nH]c1=S | SIRT1 | enzyme activity, inhibitor | 30 µM | 89
CCCCCC=CCOc1ccc(-c2noc([C@@H]3CCCN3C(=N)N)n2)cc1C(F)(F)F (mixture of isomers) | SPHK2 | enzyme activity, inhibitor, radiometric | 0.3 µM | 40
CCCCCC1CCc2cc(Cl)cc(Br)c2O1 (centres unmarked) | SIRT1 | enzyme activity, inhibitor, fluorescence | 200 µM | -5.2
CCCCCCCCCCCCCC(=O)NCCCC[C@H](NS(C)(=O)=O)C(=O)N[C@H](C)C(=O)N[C@@H](CCCNC(=N)N)C(N)=O | SIRT1 | enzyme activity, inhibitor | 10 µM | 23
CCCCCC1CC(=O)c2cc(Cl)cc(Br)c2O1 (centres unmarked) | SIRT1 | enzyme activity, inhibitor, fluorescence | 200 µM | 6.2
OCCc1ccc(O)c(O)c1 | XDH | enzyme activity, inhibitor, absorbance | 200 µg/mL | 12.5
Ic1cccc2cnccc12 | Adra1b | ligand displacement, radioligand | 10 µM | 7
CCCCCCCCCCCCNC(=S)NCCCC[C@H](NC(=O)C1CCCCC1)C(=O)N[C@H](C)C(=O)N[C@@H](CCCNC(=N)N)C(N)=O | SIRT1 | enzyme activity, inhibitor | 1 µM | 44
O=C(c1ccc(F)cc1)N(Cc1ccccc1)C1CCCCC1 | Adra1b | cell-free assay | 10 µM | 4
